In ChEMBL document CHEMBL3600341, “Discovery of a series of novel compounds with moderate anti-hepatitis C virus NS3 protease activity in vitro” (Bioorg Med Chem, 2015):

assay: Inhibition of HCV NS3/4A protease using RET S1 as substrate preincubated for 10 mins followed by substrate addition measured for 30 mins by FRET analysis; set-up: species or system Hepacivirus hominis
Method in brief: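 NS3/4A protease activity followed by intramolecular FRET with quenched-fluorogenic substrate Ac-DED(EDANS)EEAbuY[COO]ASK(DABCYL). Buffer 30 mM HEPES pH 7.5, 40% glycerol, 10 mM DTT, 2% DMSO. Ten-dose 4-fold serial dilution of compound in DMSO; 10 min preincubation, substrate added to start. Kinetic read 30 min, ex 335 nm/em 495 nm. IC50 from percent inhibition versus inhibitor concentration.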

IC50 [µM] | SMILES
5.9 | Cc1ccc(S(=O)(=O)NC(=O)[C@H](CC(C)C)NC(=O)[C@@H]2C[C@H](n3cc(-c4ccccc4)nn3)CN2C(=O)[C@H](Cc2ccccc2)NC(=O)OC(C)(C)C)cc1
72 | CC(C)(C)OC(=O)N[C@H](C(=O)N1C[C@@H](n2cc(-c3ccccc3)nn2)C[C@H]1C(=O)N[C@H](Cc1ccccc1)C(=O)NS(=O)(=O)C1CC1)C1CCCCC1
> 100 | CC(C)C(=O)N[C@H](C(=O)N1C[C@@H](n2cc(-c3ccccc3)nn2)C[C@H]1C(=O)N[C@H](Cc1ccccc1)C(=O)NS(=O)(=O)C1CC1)C1CCCCC1
> 100 | CC(C)C[C@H](NC(=O)[C@@H]1C[C@H](NC(=O)c2ccc3ccccc3c2)CN1C(=O)[C@@H](NC(=O)OC(C)(C)C)C(C)(C)C)C(=O)NS(=O)(=O)C1CC1
2.5 | Cc1ccc(S(=O)(=O)NC(=O)[C@H](CC(C)C)NC(=O)[C@@H]2C[C@H](n3cc(-c4ccccc4)nn3)CN2C(=O)[C@@H](NC(=O)c2ccccc2)C2CCCCC2)cc1
> 100 | CC(C)(C)OC(=O)N[C@H](C(=O)N1C[C@@H](n2cc(-c3ccccc3)nn2)C[C@H]1C(=O)N[C@H](Cc1ccccc1)C(=O)NS(=O)(=O)C1CC1)C(C)(C)C
1.9 | Cc1ccc(S(=O)(=O)NC(=O)[C@H](CC(C)C)NC(=O)[C@@H]2C[C@H](n3cc(-c4ccccc4)nn3)CN2C(=O)[C@@H](NC(=O)c2cccs2)C2CCCCC2)cc1
> 100 | Cc1ccc(S(=O)(=O)NC(=O)[C@H](CC(C)C)NC(=O)[C@@H]2C[C@H](n3cc(-c4ccccc4)nn3)CN2C(=O)[C@@H](NC(=O)OC(C)(C)C)C(C)(C)C)cc1
0.45 | CCC[C@H](NC(=O)[C@@H]1[C@H]2CCC[C@H]2CN1C(=O)[C@@H](NC(=O)[C@@H](NC(=O)c1cnccn1)C1CCCCC1)C(C)(C)C)C(=O)C(=O)NC1CC1 [TELAPREVIR]
> 100 | COc1ccc(C(=O)N[C@H]2C[C@@H](C(=O)N[C@@H](CC(C)C)C(=O)NS(=O)(=O)C3CC3)N(C(=O)[C@@H](NC(=O)OC(C)(C)C)C(C)(C)C)C2)cc1
7.4 | O=C(N[C@H](C(=O)N1C[C@@H](n2cc(-c3ccccc3)nn2)C[C@H]1C(=O)N[C@H](Cc1ccccc1)C(=O)NS(=O)(=O)C1CC1)C1CCCCC1)c1ccccc1
> 100 | Cc1ccc(S(=O)(=O)NC(=O)[C@H](CC(C)C)NC(=O)[C@@H]2C[C@H](n3cc(-c4ccccc4)nn3)CN2C(=O)[C@H](Cc2ccccc2)NC(=O)C(C)C)cc1
34 | Cc1ccc(S(=O)(=O)NC(=O)[C@H](CC(C)C)NC(=O)[C@@H]2C[C@H](n3cc(-c4ccccc4)nn3)CN2C(=O)[C@@H](NC(=O)c2ccco2)C(C)(C)C)cc1
> 100 | CC(C)C[C@H](NC(=O)OC(C)(C)C)C(=O)N1C[C@@H](n2cc(-c3ccccc3)nn2)C[C@H]1C(=O)N[C@H](Cc1ccccc1)C(=O)NS(=O)(=O)C1CC1
7.1 | CC(C)(C)OC(=O)N[C@@H](Cc1ccccc1)C(=O)N1C[C@@H](n2cc(-c3ccccc3)nn2)C[C@H]1C(=O)N[C@H](Cc1ccccc1)C(=O)NS(=O)(=O)C1CC1
2.1 | Cc1cccc(Nc2ccccc2C(=O)N[C@H]2C[C@@H](C(=O)N[C@@H](CC(C)C)C(=O)NS(=O)(=O)C3CC3)N(C(=O)[C@@H](NC(=O)OC(C)(C)C)C(C)(C)C)C2)c1C
5.6 | Cc1ccc(S(=O)(=O)NC(=O)[C@H](CC(C)C)NC(=O)[C@@H]2C[C@H](n3cc(-c4ccccc4)nn3)CN2C(=O)[C@H](Cc2c[nH]c3ccccc23)NC(=O)OC(C)(C)C)cc1
4.5 | O=C(N[C@H](C(=O)N1C[C@@H](n2cc(-c3ccccc3)nn2)C[C@H]1C(=O)N[C@H](Cc1ccccc1)C(=O)NS(=O)(=O)C1CC1)C1CCCCC1)OCc1ccccc1
